Results: ChEMBL document CHEMBL4007505 (J Med Chem, 2017)
Active and inactive are the calls of the source. No cut-off for these calls is given here.

Legend:
[1] = target: T1, Sodium-dependent dopamine transporter (Homo sapiens, UniProt Q01959); assay: Enhancing of [3H]mazindol binding to recombinant human DAT expressed in HEK293 cell membranes preincubated for 10 mins followed by radioligand addition measured after 90 mins by micro beta scintillation counting analysis; design: concentration or dose not given beside the values; settings: for EC50: read-out: EC50
T1 sequence (Q01959 whole entry): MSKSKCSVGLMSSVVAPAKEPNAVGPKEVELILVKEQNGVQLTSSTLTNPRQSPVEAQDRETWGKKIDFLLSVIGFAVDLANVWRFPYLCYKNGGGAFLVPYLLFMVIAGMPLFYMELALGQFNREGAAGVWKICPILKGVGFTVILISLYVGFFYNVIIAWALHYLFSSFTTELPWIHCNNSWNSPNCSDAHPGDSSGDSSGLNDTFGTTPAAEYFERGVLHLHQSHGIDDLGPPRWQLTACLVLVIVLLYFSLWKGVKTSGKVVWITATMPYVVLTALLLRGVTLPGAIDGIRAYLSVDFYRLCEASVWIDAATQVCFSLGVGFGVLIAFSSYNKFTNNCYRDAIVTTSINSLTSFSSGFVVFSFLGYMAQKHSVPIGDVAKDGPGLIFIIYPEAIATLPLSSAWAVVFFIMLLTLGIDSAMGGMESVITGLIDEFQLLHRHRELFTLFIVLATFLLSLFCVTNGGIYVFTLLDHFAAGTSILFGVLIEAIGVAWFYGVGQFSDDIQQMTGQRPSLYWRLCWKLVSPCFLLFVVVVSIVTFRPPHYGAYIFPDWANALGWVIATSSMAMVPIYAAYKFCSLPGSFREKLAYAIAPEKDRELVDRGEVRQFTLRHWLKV
How it was run: (§1)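 Membranes of HEK-293 cells stably expressing hDAT, hNET or hSERT. […] Compound preincubated 10 min at room temperature, then [125I]23 (40-80 pM final) or [3H]26 (1-3 nM for DAT and NET, 10-13 nM for SERT) added. Incubated 90 min at room temperature in the dark, then filtered. EC50 or Ki; mean ± SEM.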

[2] = target: T1, Sodium-dependent dopamine transporter; assay: Enhancing of [125I]RTI-55 binding to recombinant human DAT expressed in HEK293 cell membranes preincubated for 10 mins followed by radioligand addition measured after 90 mins by micro beta scintillation counting analysis; design: concentration or dose not given beside the values; settings: for EC50: read-out: EC50; how it was run: as §1
[3] = target: T2, Sodium-dependent noradrenaline transporter (Homo sapiens, UniProt P23975); assay: Enhancing of [125I]RTI-55 binding to recombinant human NET expressed in HEK293 cell membranes preincubated for 10 mins followed by radioligand addition measured after 90 mins by micro beta scintillation counting analysis; design: concentration or dose not given beside the values; settings: for EC50: read-out: EC50
T2 sequence (P23975 whole entry): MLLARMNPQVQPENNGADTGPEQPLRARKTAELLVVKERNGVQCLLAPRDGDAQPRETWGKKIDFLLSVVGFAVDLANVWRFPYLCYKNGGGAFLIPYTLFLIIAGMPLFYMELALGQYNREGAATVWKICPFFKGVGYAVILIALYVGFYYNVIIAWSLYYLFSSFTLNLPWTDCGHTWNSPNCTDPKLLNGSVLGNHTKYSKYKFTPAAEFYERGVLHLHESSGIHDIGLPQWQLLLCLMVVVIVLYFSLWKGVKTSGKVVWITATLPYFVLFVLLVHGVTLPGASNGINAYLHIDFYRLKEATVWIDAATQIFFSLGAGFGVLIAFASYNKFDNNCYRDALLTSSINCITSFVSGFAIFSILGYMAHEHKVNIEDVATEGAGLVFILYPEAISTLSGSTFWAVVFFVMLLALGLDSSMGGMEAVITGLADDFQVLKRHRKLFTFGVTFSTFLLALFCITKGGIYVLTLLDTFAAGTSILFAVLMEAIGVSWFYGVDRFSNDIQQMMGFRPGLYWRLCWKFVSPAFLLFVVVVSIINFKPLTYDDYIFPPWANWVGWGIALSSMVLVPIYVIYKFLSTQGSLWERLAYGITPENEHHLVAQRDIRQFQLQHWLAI

[4] = target: T3, Sodium-dependent serotonin transporter (Homo sapiens, UniProt P31645); assay: Inhibition of recombinant human SERT expressed in HEK293 cell […] as reduction in [3H]5-HT uptake incubated for 22 mins by micro beta scintillation counting analysis
Target sequence in this assay (P31645 whole entry): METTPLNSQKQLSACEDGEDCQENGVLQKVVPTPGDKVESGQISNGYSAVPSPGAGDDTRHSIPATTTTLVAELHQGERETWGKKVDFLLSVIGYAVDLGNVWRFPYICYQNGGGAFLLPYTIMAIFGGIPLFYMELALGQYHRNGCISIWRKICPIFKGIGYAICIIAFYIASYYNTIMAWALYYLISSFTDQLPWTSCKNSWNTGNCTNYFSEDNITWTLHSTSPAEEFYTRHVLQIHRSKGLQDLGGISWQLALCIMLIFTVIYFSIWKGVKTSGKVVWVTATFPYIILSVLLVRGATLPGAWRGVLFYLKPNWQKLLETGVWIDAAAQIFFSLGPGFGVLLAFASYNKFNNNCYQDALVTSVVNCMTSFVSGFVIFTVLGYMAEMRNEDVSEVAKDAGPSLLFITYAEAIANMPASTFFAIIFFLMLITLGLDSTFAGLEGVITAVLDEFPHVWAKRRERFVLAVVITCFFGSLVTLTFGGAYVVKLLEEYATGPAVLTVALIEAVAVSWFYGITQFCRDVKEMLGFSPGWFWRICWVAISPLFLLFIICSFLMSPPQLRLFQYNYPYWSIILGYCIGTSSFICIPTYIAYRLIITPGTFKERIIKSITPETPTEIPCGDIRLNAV

[5] = target: T1, Sodium-dependent dopamine transporter; assay: Inhibition of recombinant human DAT expressed in HEK293 cell […] as reduction in [3H]-DA uptake incubated for 22 mins by micro beta scintillation counting analysis
[6] = target: T3, Sodium-dependent serotonin transporter; assay: Enhancing of [125I]RTI-55 binding to recombinant human SERT expressed in HEK293 cell membranes preincubated for 10 mins followed by radioligand addition measured after 90 mins by micro beta scintillation counting analysis; settings: for EC50: read-out: EC50
[7] = target: T2, Sodium-dependent noradrenaline transporter; assay: Enhancing of [3H]mazindol binding to recombinant human NET expressed in HEK293 cell membranes preincubated for 10 mins followed by radioligand addition measured after 90 mins by micro beta scintillation counting analysis
[8] = target: T3, Sodium-dependent serotonin transporter; assay: Enhancing of [3H]mazindol binding to recombinant human SERT expressed in HEK293 cell membranes preincubated for 10 mins followed by radioligand addition measured after 90 mins by micro beta scintillation counting analysis
[9] = target: T1, Sodium-dependent dopamine transporter; assay: Inhibition of [3H]WIN35,428 binding to recombinant human DAT expressed in HEK293 cell membranes at 10 uM pre-incubated for 10 mins before radioligand addition and measured 90 mins after radioligand addition by micro beta scintillation counting analysis relative to control
[10] = target: T4, 5-hydroxytryptamine receptor 2C (Homo sapiens, UniProt P28335); assay: Displacement of [3H]Mesulergine from human 5-HT2C receptor
T4 sequence (P28335 whole entry): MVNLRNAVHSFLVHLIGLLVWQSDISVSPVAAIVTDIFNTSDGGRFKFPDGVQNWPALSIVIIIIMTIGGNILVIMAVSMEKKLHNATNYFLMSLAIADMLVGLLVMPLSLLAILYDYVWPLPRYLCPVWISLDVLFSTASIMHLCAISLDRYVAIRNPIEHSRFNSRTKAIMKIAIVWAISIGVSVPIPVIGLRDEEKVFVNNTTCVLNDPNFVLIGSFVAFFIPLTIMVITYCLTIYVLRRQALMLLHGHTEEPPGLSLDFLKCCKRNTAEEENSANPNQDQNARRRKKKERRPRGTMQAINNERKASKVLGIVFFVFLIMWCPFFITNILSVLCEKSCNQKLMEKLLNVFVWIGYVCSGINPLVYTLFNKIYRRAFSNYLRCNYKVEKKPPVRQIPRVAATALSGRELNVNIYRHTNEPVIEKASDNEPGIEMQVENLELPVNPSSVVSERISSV

[11] = target: T2, Sodium-dependent noradrenaline transporter; assay: Inhibition of recombinant human NET expressed in HEK293 […] assessed as reduction in [3H]-norepinephrine uptake incubated for 22 mins by micro beta scintillation counting analysis
[12] = target: T5, Adenosine receptor A3 (Homo sapiens, UniProt P0DMS8); assay: Displacement of [125I]N6-(4-amino-3-iodobenzyl)adenosine-5'-N-methyluronamide from human A3AR expressed in HEK293T cells pre-incubated for 10 mins before radioligand addition and measured 90 mins after radioligand addition by micro beta scintillation counting analysis relative to control; assay type: cell-based, HEK-293T
T5 sequence (P0DMS8 whole entry): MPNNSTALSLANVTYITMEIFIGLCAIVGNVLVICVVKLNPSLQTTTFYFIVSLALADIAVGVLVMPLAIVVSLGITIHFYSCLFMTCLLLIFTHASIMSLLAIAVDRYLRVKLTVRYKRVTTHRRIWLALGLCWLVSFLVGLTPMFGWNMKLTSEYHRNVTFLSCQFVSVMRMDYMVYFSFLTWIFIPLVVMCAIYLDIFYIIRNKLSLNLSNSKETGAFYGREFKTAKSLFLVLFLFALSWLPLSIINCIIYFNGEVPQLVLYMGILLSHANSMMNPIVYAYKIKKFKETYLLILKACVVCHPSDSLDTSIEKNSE

[13] = target: T6, Adenosine receptor A3 (Mus musculus) (UniProt Q61618); assay: Displacement of [125I]N6-(4-amino-3-iodobenzyl)adenosine-5'-N-methyluronamide from mouse A3AR expressed in HEK293T cells at 10 uM pre-incubated for 10 mins before radioligand addition and measured 90 mins after radioligand addition by micro beta scintillation counting analysis relative to control; assay type: cell-based
T6 sequence (whole entry): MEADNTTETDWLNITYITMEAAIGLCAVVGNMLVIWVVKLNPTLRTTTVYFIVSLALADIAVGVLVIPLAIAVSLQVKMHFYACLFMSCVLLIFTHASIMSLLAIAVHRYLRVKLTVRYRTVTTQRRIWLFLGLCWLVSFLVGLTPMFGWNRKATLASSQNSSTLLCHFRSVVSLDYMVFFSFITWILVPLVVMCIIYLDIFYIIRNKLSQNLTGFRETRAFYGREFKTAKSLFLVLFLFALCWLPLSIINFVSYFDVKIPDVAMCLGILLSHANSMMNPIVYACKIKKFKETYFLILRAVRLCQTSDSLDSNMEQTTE

[14] = target: T1, Sodium-dependent dopamine transporter; assay: Enhancing of [3H]WIN35,428 binding to recombinant human DAT expressed in HEK293 cell membranes at 10 uM pre-incubated for 10 mins before radioligand addition and measured 90 mins after radioligand addition by micro beta scintillation counting analysis relative to control
[15] = target: T1, Sodium-dependent dopamine transporter; assay: Enhancing of [3H]WIN35,428 binding to recombinant human DAT expressed in HEK293 cell membranes pre-incubated for 10 mins before radioligand addition and measured 90 mins after radioligand addition by micro beta scintillation counting analysis relative to control
[16] = target: Adenosine receptor A3 (Homo sapiens) (UniProt P0DMS8); assay: Agonist activity at human A3AR assessed as inhibition of cAMP formation at 10 uM relative to adenosine-5'-Nethyluronamide
[17] = target: Sodium-dependent dopamine transporter (Mus musculus) (UniProt Q61327); assay: (§2) Enhancing of [125I]RTI-55 binding to mouse DAT expressed in HEK293 cells preincubated for 10 mins followed by radioligand addition measured after 90 mins by micro beta scintillation counting analysis; assay type: cell-based
Sodium-dependent dopamine transporter (Mus musculus), sequence (Q61327 whole entry): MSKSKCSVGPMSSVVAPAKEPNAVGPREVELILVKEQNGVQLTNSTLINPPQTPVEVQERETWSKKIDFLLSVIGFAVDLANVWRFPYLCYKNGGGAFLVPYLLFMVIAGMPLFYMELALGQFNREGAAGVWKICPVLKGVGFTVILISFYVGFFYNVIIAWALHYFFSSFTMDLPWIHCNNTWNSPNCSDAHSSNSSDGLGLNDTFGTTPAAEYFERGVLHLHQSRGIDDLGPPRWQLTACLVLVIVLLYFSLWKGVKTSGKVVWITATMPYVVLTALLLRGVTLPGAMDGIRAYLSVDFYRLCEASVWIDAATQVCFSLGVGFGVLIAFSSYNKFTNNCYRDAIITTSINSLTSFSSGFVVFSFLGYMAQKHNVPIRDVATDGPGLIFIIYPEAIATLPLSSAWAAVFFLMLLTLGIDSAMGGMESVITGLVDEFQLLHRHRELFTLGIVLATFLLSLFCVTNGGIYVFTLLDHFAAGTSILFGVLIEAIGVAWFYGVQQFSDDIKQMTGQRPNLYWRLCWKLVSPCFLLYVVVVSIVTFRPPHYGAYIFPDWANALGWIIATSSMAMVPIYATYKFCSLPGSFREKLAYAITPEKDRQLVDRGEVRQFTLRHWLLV
How it was run: (§3)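 Membranes preincubated 10 min at room temperature with compound in Krebs-HEPES buffer pH 7.4, then [125I]23 at fixed 45-50 pM for 90 min in the dark, filtered. […] EC50 and % control binding; mean ± SEM.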

[18] = target: T7, Sodium-dependent dopamine transporter (Mus musculus, UniProt Q61327); assay: as §2; assay type: cell-based; how it was run: as §3
T7 sequence (Q61327 whole entry): as above

[19] = target: T7, Sodium-dependent dopamine transporter; assay: Inhibition of mouse DAT expressed in HEK293 cells assessed as reduction in [3H]-DA uptake; assay type: cell-based
[20] = target: T8, Adenosine receptor A3 (Mus musculus, UniProt Q61618); assay: Displacement of [125I]N6-(4-amino-3-iodobenzyl)adenosine-5'-N-methyluronamide from mouse A3AR expressed in HEK293T cells pre-incubated for 10 mins before radioligand addition and measured 90 mins after radioligand addition by micro beta scintillation counting analysis relative to control; assay type: cell-based
T8 sequence (Q61618 whole entry): T6 sequence (whole entry)

| SMILES | Activity [1] | EC50 [1] | Activity [2] | EC50 [2] | Activity [3] | IC50 [5] | Activity [6] | Activity [7] | inhibition [9] | EC50 [3] | IC50 [11] | Ki [12] | inhibition [13] | Activity [14] | EC50 [15] | other results |
| --- | --- | --- | --- | --- | --- | --- | --- | --- | --- | --- | --- | --- | --- | --- | --- | --- |
| CNC(=O)[C@@]12C[C@@H]1[C@@H](n1cnc3c(NC)nc(C#Cc4ccc(F)c(F)c4)nc31)[C@H](O)[C@@H]2O | 438% | 128 nM | 690% | 70 nM | 371% | 92 nM | inactive | inactive |  |  |  |  |  |  |  | IC50 [4]: > 10000 nM; EC50 [6]: > 10000 nM; Activity [8]: inactive; EC50 [8]: > 10000 nM |
| CNc1nc(C#Cc2ccc(Br)s2)nc2c1ncn2[C@H]1[C@H](O)[C@H](O)[C@]2(C(=O)OC)C[C@H]12 | 520% | 308 nM | 374% | 53.5 nM | 293% | 246 nM | inactive | inactive | inactive | 400 nM | 3560 nM | 8.56 nM | 57% | 370% |  | Ki [10]: 258 nM; EC50 [6]: > 10000 nM; EC50 [8]: > 10000 nM |
| CNc1nc(C#Cc2ccc(Cl)s2)nc2c1ncn2[C@H]1[C@H](O)[C@H](O)[C@]2(C(=O)OCCC(C)C)C[C@H]12 |  |  |  |  |  |  |  |  | inactive |  |  | 24.4 nM | 32% | 196% |  |  |
| CNc1nc(C#Cc2ccc(Cl)s2)nc2c1ncn2[C@H]1[C@H](O)[C@H](O)[C@]2(C(=O)OC(C)C)C[C@H]12 |  |  |  |  |  |  |  |  | 36% |  |  | 42.9 nM | 30% | inactive | > 1000 nM | Ki [10]: 430 nM |
| CNc1nc(C#Cc2ccc(Cl)s2)nc2c1ncn2[C@H]1[C@H](O)[C@H](O)[C@]2(C(=O)OC)C[C@H]12 | 540% | 124 nM | 458% | 35 nM | 375% | 127 nM | inactive | inactive | inactive | 310 nM | 3380 nM | 5.38 nM | 36% | 352% |  | Efficacy [16]: 11.6%; Emax [17]: 1440%; EC50 [18]: 810 nM; IC50 [19]: 940 nM |
| CNc1nc(C#Cc2ccc(Cl)s2)nc2c1ncn2[C@H]1[C@H](O)[C@H](O)[C@]2(C(=O)OCCCc3ccccc3)C[C@H]12 |  |  |  |  |  |  |  |  |  |  |  |  | 9% | inactive |  |  |
| CCOC(=O)[C@@]12C[C@@H]1[C@@H](n1cnc3c(NC)nc(C#Cc4ccc(Cl)s4)nc31)[C@H](O)[C@@H]2O | 455% | 267 nM | 434% | 34 nM | 365% | 107 nM | inactive | inactive | inactive | 490 nM | 3980 nM | 14.5 nM | 45% | 539% |  | Emax [17]: 1560%; EC50 [18]: 1070 nM; IC50 [19]: 1170 nM; EC50 [6]: > 10000 nM; EC50 [8]: > 10000 nM |
| CCNc1cc(C#Cc2ccc(Cl)s2)nc2c1ncn2[C@H]1[C@H](O)[C@H](O)[C@]2(C(=O)NC)C[C@H]12 |  |  |  |  |  |  |  |  |  |  |  |  |  | inactive |  |  |
| CNC(=O)[C@@]12C[C@@H]1[C@@H](n1cnc3c(NC)nc(C#Cc4ccc(Cl)s4)cc31)[C@H](O)[C@@H]2O | 405% | 550 nM | 437% | 239 nM | 318% | 163 nM | inactive | inactive | inactive | 740 nM | 5060 nM |  | 38% | 334% |  | Efficacy [16]: 116%; Emax [17]: 1000%; EC50 [18]: 2760 nM; IC50 [19]: 4300 nM |
| CCCOC(=O)[C@@]12C[C@@H]1[C@@H](n1cnc3c(NC)nc(C#Cc4ccc(Cl)s4)nc31)[C@H](O)[C@@H]2O | 347% | 535 nM | 461% | 294 nM | 302% | 1140 nM | inactive | inactive | inactive | 980 nM | 7900 nM | 5.78 nM |  | 426% |  | Ki [20]: 2810 nM; EC50 [6]: > 10000 nM; EC50 [8]: > 10000 nM |
| CCCCOC(=O)[C@@]12C[C@@H]1[C@@H](n1cnc3c(NC)nc(C#Cc4ccc(Cl)s4)nc31)[C@H](O)[C@@H]2O |  |  |  |  |  |  |  |  | inactive |  |  | 17.5 nM | 54% | 285% | 1200 nM |  |
| CNc1nc(C#Cc2ccc(Cl)s2)nc2c1ncn2[C@H]1[C@H](O)[C@H](O)[C@]2(C(=O)O)C[C@H]12 |  |  |  |  |  |  |  |  | inactive |  |  |  | 0% | 50% | > 1000 nM |  |
| CCOC(=O)[C@@]12C[C@@H]1[C@@H](n1cnc3c(NC)nc(C#Cc4ccc(Br)s4)nc31)[C@H](O)[C@@H]2O |  |  |  |  |  |  |  |  | inactive |  |  | 6.42 nM |  | 430% | 400 nM | Ki [20]: 1800 nM |
| CNc1nc(C#Cc2ccc(Cl)s2)nc2c1ncn2[C@H]1[C@H](O)[C@H](O)[C@]2(C(=O)OCCC3CCCCC3)C[C@H]12 |  |  |  |  |  |  |  |  |  |  |  | 770 nM | 5% | inactive |  |  |
| CNc1nc(C#Cc2ccc(Cl)s2)nc2c1ncn2[C@H]1[C@H](O)[C@H](O)[C@]2(C(=O)NCCN)C[C@H]12 |  |  |  |  |  |  |  |  | inactive |  |  | 156 nM | 0% | 136% | > 1000 nM |  |
